Values after ≈ are worked out from the molar mass of the structure shown. Blank lines part the entries; values can stand above or below the compound they belong to.
How the values were obtained:
[1] = Apparent permeability of the compound at pH 7.4; format: ADME; conditions: not told
[2] = tested on: Canis familiaris; assay: Unbound AUC in beagle dog at 30 mg/kg, po qd administered for 1 month; format: ADME, organism-based, Canis lupus familiaris; conditions: in vivo
Method in brief: (§1)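 Beagle dogs were dosed orally once daily in a 14-day exploratory study or 1-month toxicity studies. Steady-state systemic exposure over the 24 h dosing interval is reported as the mean of male and female values combined.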

[3] = biological target: T1, Diacylglycerol O-acyltransferase 1 (Homo sapiens, UniProt O75907); assay: Inhibition of DGAT1 (unknown origin)
T1 sequence (O75907 whole entry): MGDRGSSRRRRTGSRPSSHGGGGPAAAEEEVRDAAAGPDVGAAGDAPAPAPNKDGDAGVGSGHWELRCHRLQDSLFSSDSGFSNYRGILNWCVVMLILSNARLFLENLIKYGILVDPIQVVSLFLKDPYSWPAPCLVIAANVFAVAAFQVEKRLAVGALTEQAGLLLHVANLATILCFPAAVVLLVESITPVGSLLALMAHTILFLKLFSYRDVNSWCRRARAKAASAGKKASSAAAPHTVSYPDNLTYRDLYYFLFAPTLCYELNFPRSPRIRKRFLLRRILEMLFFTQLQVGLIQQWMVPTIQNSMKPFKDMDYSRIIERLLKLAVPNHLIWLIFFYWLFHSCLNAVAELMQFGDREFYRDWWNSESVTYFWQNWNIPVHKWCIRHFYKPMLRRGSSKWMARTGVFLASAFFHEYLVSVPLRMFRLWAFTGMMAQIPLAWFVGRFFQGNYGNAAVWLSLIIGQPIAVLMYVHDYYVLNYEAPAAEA

[4] = Fraction unbound in rat plasma; format: ADME, cell-free
[5] = Oral bioavailability in beagle dog at 5 mg/kg; format: ADME, organism-based, Canis lupus familiaris; conditions: in vivo
[6] = biological target: T2, Diacylglycerol O-acyltransferase 2 (Canis lupus familiaris, UniProt A0A8I3NDW2); assay: Inhibition of dog DGAT2
T2 sequence (A0A8I3NDW2 whole entry): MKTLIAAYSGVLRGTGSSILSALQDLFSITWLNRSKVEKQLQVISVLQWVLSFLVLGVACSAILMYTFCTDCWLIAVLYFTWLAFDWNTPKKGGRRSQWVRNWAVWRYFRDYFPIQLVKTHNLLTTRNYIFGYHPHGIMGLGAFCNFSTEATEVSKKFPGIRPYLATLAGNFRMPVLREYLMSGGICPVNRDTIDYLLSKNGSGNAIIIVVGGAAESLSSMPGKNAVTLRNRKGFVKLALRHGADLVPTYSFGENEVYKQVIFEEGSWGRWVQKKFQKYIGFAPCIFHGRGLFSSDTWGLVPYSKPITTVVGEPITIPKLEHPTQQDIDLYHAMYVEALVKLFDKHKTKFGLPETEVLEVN

[7] = tested on: Canis familiaris; assay: Unbound Cmax in beagle dog at 30 mg/kg, po qd administered for 1 month; format: ADME, organism-based, Canis lupus familiaris; conditions: in vivo
Method in brief: (§2)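 One-month dog toxicity study with once-daily oral dosing. Toxicity groups were 2/sex/dose, and unbound peak exposure was taken from toxicokinetic sampling.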

[8] = biological target: T3, Diacylglycerol O-acyltransferase 2 (Homo sapiens, UniProt Q96PD7); assay: Inhibition of human DGAT2
T3 sequence (Q96PD7 whole entry): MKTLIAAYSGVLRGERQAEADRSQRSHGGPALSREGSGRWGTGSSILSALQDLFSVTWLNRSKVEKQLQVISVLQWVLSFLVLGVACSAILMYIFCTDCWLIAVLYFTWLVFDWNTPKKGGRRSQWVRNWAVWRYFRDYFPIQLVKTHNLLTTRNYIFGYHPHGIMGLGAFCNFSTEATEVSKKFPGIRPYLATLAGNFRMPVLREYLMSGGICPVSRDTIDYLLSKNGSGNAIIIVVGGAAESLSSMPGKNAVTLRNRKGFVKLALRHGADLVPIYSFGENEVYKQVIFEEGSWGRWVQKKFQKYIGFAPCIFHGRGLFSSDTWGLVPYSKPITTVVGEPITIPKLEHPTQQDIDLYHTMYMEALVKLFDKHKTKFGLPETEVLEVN
Method in brief: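 IC50 against human DGAT2 in an enzymatic assay, reported as the geometric mean of at least three replicates with SEM.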

[9] = Half life in beagle dog at 1 mg/kg, iv; format: ADME, organism-based, Canis lupus familiaris; conditions: in vivo
[10] = tested on: Canis familiaris; assay: In vivo inhibition of DGAT2 in beagle dog assessed as coverage of in vitro IC50 for dog DGAT2 at 3 mg/kg, po qd administered for 1 month; format: functional, Canis lupus familiaris; design: scale not given: the % may be the effect or the level left
Method in brief: (§3)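 Beagle dogs, once-daily oral dosing for 14 days or 1 month; systemic exposure with sexes combined; coverage is the average % above dog DGAT2 IC50 at steady state over the 24 h dosing interval.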

[11] = Volume of distribution at steady state in beagle dog at 1 mg/kg, iv; format: ADME, organism-based, Canis lupus familiaris; conditions: in vivo, read-out: Vdss
Method in brief: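 Male Beagle dogs, single iv dose, crystalline form of compound; value is the mean of two experiments.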

[12] = tested on: Canis familiaris; assay: Toxicity in beagle dog at 3 to 30 mg/kg, po qd administered for 1 month; format: organism-based, Canis lupus familiaris; conditions: in vivo
[13] = Half life in beagle dog at 5 mg/kg, po; format: ADME, organism-based, Canis lupus familiaris; conditions: in vivo
[14] = Plasma clearance in beagle dog at 1 mg/kg, iv; format: ADME, organism-based, Canis lupus familiaris
[15] = Apparent intrinsic clearance in rat hepatocytes assessed per million cells; format: ADME, cell-based, Hepatocyte
[16] = tested on: Canis familiaris; assay: In vivo inhibition of DGAT2 in beagle dog assessed as coverage of in vitro IC50 for dog DGAT2 at 30 mg/kg, po qd administered for 1 month; format: functional, Canis lupus familiaris; design: scale not given: the % may be the effect or the level left; method in brief: as §3
[17] = Ratio of Cmax in beagle dog at 30 mg/kg, po qd administered for 1 month to IC50 for in vitro inhibition of dog DGAT2; format: organism-based, Canis lupus familiaris; conditions: in vivo
Method in brief: (§4)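 One-month toxicity study in Beagle dogs with N = 2/sex/dose. Plasma exposure at each dose level was referenced to the dog DGAT2 enzymatic IC50, reported as the geometric mean of at least three replicates.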

[18] = biological target: T4, Cytochrome P450 3A4 (Homo sapiens, UniProt P08684); assay: Drug metabolism in human liver microsomes assessed as fraction of CYP3A4-mediated oxidative metabolism preincubated for 5 mins followed by addition of NADPH regenerating system and measured after 2.5 to 60 mins; format: ADME
Method in brief: (§5)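 Fractions of metabolism attributed to CYP oxidation and UGT glucuronidation were derived from human liver microsomal incubations. For the glucuronidation arm, microsomes were supplemented with the UGT cofactor UDP-glucuronic acid.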

[19] = biological target: T5, Diacylglycerol O-acyltransferase 2 (Rattus norvegicus, UniProt Q5FVP8); assay: Inhibition of rat DGAT2
T5 sequence (Q5FVP8 whole entry): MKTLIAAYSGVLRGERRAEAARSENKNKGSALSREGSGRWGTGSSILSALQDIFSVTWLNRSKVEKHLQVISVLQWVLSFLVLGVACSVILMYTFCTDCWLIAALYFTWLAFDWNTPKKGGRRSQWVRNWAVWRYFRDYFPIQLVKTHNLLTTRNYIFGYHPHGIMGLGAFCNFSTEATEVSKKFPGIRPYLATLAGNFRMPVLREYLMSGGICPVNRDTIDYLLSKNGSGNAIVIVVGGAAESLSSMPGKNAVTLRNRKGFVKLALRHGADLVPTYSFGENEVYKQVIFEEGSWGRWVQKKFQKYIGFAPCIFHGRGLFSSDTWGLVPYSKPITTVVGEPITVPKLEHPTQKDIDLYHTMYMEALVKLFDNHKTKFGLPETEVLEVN

[20] = Ratio of Cmax in beagle dog at 10 mg/kg, po qd administered for 1 month to IC50 for in vitro inhibition of dog DGAT2; format: organism-based, Canis lupus familiaris; conditions: in vivo; method in brief: as §4
[21] = Thermodynamic solubility of the compound at pH 6.5; format: physicochemical; conditions: buffer, read-out: Therm_solubility
[22] = tested on: Canis familiaris; assay: Unbound Cmax in beagle dog at 10 mg/kg, po qd administered for 1 month; format: ADME, organism-based, Canis lupus familiaris; conditions: in vivo; method in brief: as §1
[23] = Drug metabolism in human liver microsomes assessed as fraction of UGT-mediated glucuronidation preincubated for 5 mins followed by addition of NADPH regenerating system and measured after 2.5 to 60 mins; format: ADME; method in brief: as §5
[24] = tested on: Canis familiaris; assay: In vivo inhibition of DGAT2 in beagle dog assessed as coverage of in vitro IC50 for dog DGAT2 at 10 mg/kg, po qd administered for 1 month; format: functional, Canis lupus familiaris; design: scale not given: the % may be the effect or the level left; method in brief: as §3
[25] = tested on: Canis familiaris; assay: Unbound AUC in beagle dog at 3 mg/kg, po qd administered for 1 month; format: ADME, organism-based, Canis lupus familiaris; conditions: in vivo; method in brief: as §1
[26] = Apparent intrinsic clearance in dog hepatocytes assessed per million cells; format: ADME, cell-based, Canis lupus familiaris, Hepatocyte
[27] = Fraction unbound in dog plasma; format: ADME, cell-free, Canis lupus familiaris
[28] = tested on: Canis familiaris; assay: Unbound Cmax in beagle dog at 3 mg/kg, po qd administered for 1 month; format: ADME, organism-based, Canis lupus familiaris; conditions: in vivo; method in brief: as §2
[29] = Ratio of Cmax in beagle dog at 3 mg/kg, po qd administered for 1 month to IC50 for in vitro inhibition of dog DGAT2; format: organism-based, Canis lupus familiaris; conditions: in vivo; method in brief: as §4
[30] = Apparent intrinsic clearance in human hepatocytes assessed per million cells; format: ADME, cell-based, Hepatocyte
[31] = tested on: Canis familiaris; assay: Unbound AUC in beagle dog at 10 mg/kg, po qd administered for 1 month; format: ADME, organism-based, Canis lupus familiaris; conditions: in vivo; method in brief: as §1
[32] = biological target: T4, Cytochrome P450 3A4; assay: (§6) Drug metabolism in human liver microsomes assessed as CYP3A4-mediated oxidative metabolism by measuring clearance rate; format: ADME; conditions: microsomes
[33] = (§7) Drug metabolism in human liver microsomes assessed as UGT-mediated glucuronidation by measuring clearance rate; format: ADME; conditions: microsomes
[34] = biological target: CYP3A4 (Homo sapiens, UniProt P08684); assay: as §6; format: ADME; conditions: liver microsomes, read-out: CLH
[35] = tested on: UGT; assay: as §7; format: ADME; conditions: liver microsomes, read-out: CLH
[36] = tested on: Rattus norvegicus; assay: In vivo DGAT2 inhibition in po dosed sucrose-fed rat assessed as decrease in plasma triglyceride levels after 2 hrs; format: functional, organism-based
Method in brief: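 Rats fed a high-sucrose diet, single oral dose of test article or vehicle; plasma TG measured in tail-vein blood 2 h post dose; n = 7–8 per group; results as percent change from vehicle group, one-way ANOVA with Dunnett's test.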

CYP3A4, sequence (P08684 whole entry): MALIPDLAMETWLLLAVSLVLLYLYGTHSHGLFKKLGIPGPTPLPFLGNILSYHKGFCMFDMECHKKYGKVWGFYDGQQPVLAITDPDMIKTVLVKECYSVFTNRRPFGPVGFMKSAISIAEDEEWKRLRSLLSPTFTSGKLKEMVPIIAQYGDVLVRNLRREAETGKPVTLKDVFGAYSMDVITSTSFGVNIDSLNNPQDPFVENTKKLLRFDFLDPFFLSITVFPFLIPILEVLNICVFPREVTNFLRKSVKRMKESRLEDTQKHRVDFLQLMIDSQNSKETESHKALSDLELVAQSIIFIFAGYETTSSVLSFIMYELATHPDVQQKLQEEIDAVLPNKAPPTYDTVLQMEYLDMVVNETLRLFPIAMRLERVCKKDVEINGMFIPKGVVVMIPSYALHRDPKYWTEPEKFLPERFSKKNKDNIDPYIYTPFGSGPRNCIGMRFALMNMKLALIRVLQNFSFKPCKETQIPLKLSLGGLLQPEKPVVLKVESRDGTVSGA
T4 sequence (P08684 whole entry): as above

Papp [1]: 16.2 ×10⁻⁶ cm/s | fAUC [2]: 1560 ng·h/mL | IC50 [3]: > 50000 nM | fraction unbound [4]: 0.18 | bioavailability [5]: 32% | IC50 [6]: 53 nM | fCmax [7]: 1760 nM | IC50 [8]: 26 nM | half-life [9]: 1.1 h | Vd [11]: 0.58 L/kg | half-life [13]: 3.8 h | clearance [14]: 7.3 mL/min/kg | CLH(app) [15]: 12 µL/min | Ratio [17]: 33 | Ratio [18]: 0.48 | IC50 [19]: 241 nM | Ratio [20]: 9 | solubility thermodynamic [21]: 53 µg/mL (≈ 124 µM) | fCmax [22]: 487 nM | Ratio [23]: 0.52 | fAUC [25]: 149 ng·h/mL | CLH(app) [26]: < 8 µL/min | fraction unbound [27]: 0.25 | fCmax [28]: 140 nM | Ratio [29]: 3 | CLH(app) [30]: 13.1 µL/min | fAUC [31]: 540 ng·h/mL | CLH [32]: 23.5 µL/min/mg | CLH [33]: 20.3 µL/min/mg
Structure (SMILES): CC(c1nc2cnc(N3CCC[C@@H](C(=O)N4CCCC4)C3)nc2[nH]1)n1cc(Cl)cn1 (single isomer, unassigned; diastereomer 1) [listing 1 of 2 here]
Activity [10]: 21% | Activity [12]: Non-Toxic | Activity [16]: 74% | Activity [24]: 50%

microsomal CLint [34]: 26 µL/min/mg | microsomal CLint [35]: 7.6 µL/min/mg
Structure (SMILES): C[C@H](c1nc2ccc(N3CCC[C@@H](C(=O)N4CCCC4)C3)nc2[nH]1)n1cc(Cl)cn1

IC50 [8]: 37 nM | microsomal CLint [34]: 21.5 µL/min/mg | microsomal CLint [35]: 15.2 µL/min/mg
Structure (SMILES): CC(c1nc2cnc(N3CCC[C@@H](C(=O)N4CCCC4)C3)nc2[nH]1)n1cc(Cl)cn1 (single isomer, unassigned; diastereomer 2)

microsomal CLint [34]: 35.4 µL/min/mg
Structure (SMILES): CC(C)(c1nc2ccc(N3CCC[C@@H](C(=O)N4CCCC4)C3)nc2[nH]1)n1cc(Cl)cn1

Structure (SMILES): CC(c1nc2cnc(N3CCC[C@@H](C(=O)N4CCCC4)C3)nc2[nH]1)n1cc(Cl)cn1 (single isomer, unassigned; diastereomer 1) [listing 2 of 2 here]
inhibition [36]: Dose-dependent effect

Source: ChEMBL document CHEMBL4261487, “Small structural changes of the imidazopyridine diacylglycerol acyltransferase 2 (DGAT2) inhibitors produce an improved safety profile” (Medchemcomm, 2017)
